Assay results as given in ChEMBL document CHEMBL1128561, “Inhibition of uridine phosphorylase: synthesis and structure-activity relationships of aryl-substituted 5-benzyluracils and 1-[(2-hydroxyethoxy)methyl]-5-benzyluracils” (J Med Chem, 1995).

Tests used:
[1] = target: Uridine phosphorylase 1 (Mus musculus) (UniProt P52624); experiment: The compound was tested for inhibition of uridine phosphorylase (UrdPase) from murine liver at 10 uM of concentration
Uridine phosphorylase 1 [2] = target: T1, Uridine phosphorylase 1 (Mus musculus, UniProt P52624); experiment: Inhibition of uridine phosphorylase (UrdPase) from murine liver.
T1 sequence (P52624 whole entry): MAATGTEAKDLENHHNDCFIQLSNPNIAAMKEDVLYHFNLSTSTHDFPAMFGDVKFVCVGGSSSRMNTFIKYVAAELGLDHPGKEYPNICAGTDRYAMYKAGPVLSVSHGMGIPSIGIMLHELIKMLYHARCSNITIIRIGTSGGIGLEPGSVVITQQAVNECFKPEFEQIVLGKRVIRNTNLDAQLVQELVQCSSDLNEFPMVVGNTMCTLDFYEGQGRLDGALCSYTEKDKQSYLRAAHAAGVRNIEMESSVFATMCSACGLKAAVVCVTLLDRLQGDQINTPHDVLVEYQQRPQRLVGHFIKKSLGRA
In short: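 Murine liver UrdPase; uridine converted to uracil over 30 min at 37 °C, with enzyme set to give 10% conversion uninhibited. Stopped by 1 min at 100 °C. Uridine and uracil separated by TLC (chloroform:methanol:acetic acid 90:5:5).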

[3] = target: Uridine phosphorylase 1 (Mus musculus) (UniProt P52624); experiment: The compound was tested for inhibition of uridine phosphorylase (UrdPase) from murine liver at 5 uM of concentration
Uridine phosphorylase 1 [4] = target: T1, Uridine phosphorylase 1; experiment: The compound was tested for inhibition of uridine phosphorylase (UrdPase) from murine liver Value refers to activity for apparent Ki value

Sequence of Uridine phosphorylase 1 (Mus musculus) (P52624 whole entry, looked up): as the sequence (P52624 whole entry) above

Row | Structure (SMILES) | IC50 (Uridine phosphorylase 1 [2]) | further results
1 | Oc1ncc(Cc2ccc(C(F)(F)F)cc2)c(O)n1 | – | inhibition [1]: 16%
2 | COc1ccc(Cc2c[nH]c(=O)[nH]c2=O)cc1OC | 129 µM | –
3 | CCCOc1cccc(Cc2cn(COCCO)c(=O)[nH]c2=O)c1 | 0.047 µM | –
4 | O=c1[nH]cc(Cc2ccc3c(c2)OCO3)c(=O)[nH]1 | 13.6 µM | –
5 | O=c1[nH]cc(Cc2ccc([N+](=O)[O-])cc2)c(=O)[nH]1 | 5.9 µM | –
6 | Oc1ncc(Cc2cccc(OCc3ccccc3)c2)c(O)n1 | – | inhibition [3]: 15%
7 | O=c1[nH]cc(Cc2cccc(OCCCC(F)(F)F)c2)c(=O)[nH]1 | 13 µM | –
8 | COc1ccc(Cc2cnc(O)nc2O)cc1 | 66.5 µM | –
9 | COc1cccc(Cc2cn(COCCO)c(=O)[nH]c2=O)c1 | – | Ki (Uridine phosphorylase 1 [4]): 1860 nM
